# Measured values taken from ChEMBL document CHEMBL1145864, “Synthesis and structure-activity relationship of a new series of COX-2 selective inhibitors: 1,5-diarylimidazoles” (J Med Chem, 2003).
# Assays:
# [1] = molecular target: T1, Prostaglandin G/H synthase 2 (Homo sapiens) (UniProt P35354); settings: Blood; at 1 µM
# T1 sequence (whole entry): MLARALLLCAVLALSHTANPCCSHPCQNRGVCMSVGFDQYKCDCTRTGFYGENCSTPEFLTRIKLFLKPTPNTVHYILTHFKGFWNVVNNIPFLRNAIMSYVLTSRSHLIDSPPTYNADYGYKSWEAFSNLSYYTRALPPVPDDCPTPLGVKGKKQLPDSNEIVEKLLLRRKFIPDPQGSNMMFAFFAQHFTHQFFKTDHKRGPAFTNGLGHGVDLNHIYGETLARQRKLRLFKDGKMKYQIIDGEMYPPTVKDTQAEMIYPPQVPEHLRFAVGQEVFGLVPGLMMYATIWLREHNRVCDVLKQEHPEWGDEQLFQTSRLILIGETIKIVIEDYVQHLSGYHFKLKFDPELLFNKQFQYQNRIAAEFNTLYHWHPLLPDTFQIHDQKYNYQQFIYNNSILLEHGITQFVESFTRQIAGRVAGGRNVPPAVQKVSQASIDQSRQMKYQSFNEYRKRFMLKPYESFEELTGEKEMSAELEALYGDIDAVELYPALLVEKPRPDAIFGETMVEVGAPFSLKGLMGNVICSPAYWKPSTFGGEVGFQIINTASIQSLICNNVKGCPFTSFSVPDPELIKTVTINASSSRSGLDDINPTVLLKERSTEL
# [2] = molecular target: Prostaglandin G/H synthase 1 (Homo sapiens, UniProt P23219); format: cell-based, U-937
# [3] = molecular target: T1, Prostaglandin G/H synthase 2 (Homo sapiens); settings: Blood; at 10 µM
# Rattus norvegicus [4] = assay: In vivo anti-inflammatory activity determined by rat carrageenan paw edema method at 10 mg/kg perorally; format: functional; settings: route oral
# Rattus norvegicus [5] = assay: In vivo anti-inflammatory activity by air pouch model at 1 mg/kg perorally in rat.; format: functional; settings: route oral
# Outline: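 Rat air pouch: sterile air (20 mL) was injected subcutaneously, with 10 mL refills every 2 days. On day 7, 2 mL of 1% lambda-carrageenan in saline was injected into the pouch. Compound was given orally (suspension in 1% CMC/Tween-80, 10 mL/kg) 0.5 h before carrageenan. At 6 h, exudate was collected and centrifuged, and supernatant PGE2 was measured by ELISA.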
# Rattus norvegicus [6] = assay: In vivo analgesic activity of compound was determined by inflammatory hyperalgesia model at 3 mg/kg perorally in rat; format: functional; settings: route oral
# Outline: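 Male Sprague–Dawley rats received 1% carrageenan suspension (0.1 mL) into the right hind foot pad. Three hours later, compound (suspended in 1% Tween-80) was given by gavage. After 30 min, a heat stimulus was applied under the inflamed paw and withdrawal latency (s) recorded. The % inhibition of the stimulus-induced latency decrease was calculated relative to the untreated left paw.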
# [7] = Half life of compound was determined at 1 mg/kg intravenous administration in rat; format: ADME, organism-based; set-up: dose 1 mg/kg, route intravenous; settings: in vivo
# Rattus norvegicus [8] = assay: In vivo anti-inflammatory activity of compound was determined by rat carrageenan paw edema at 10 mg/kg perorally; settings: po
# Rattus norvegicus [9] = assay: Percentage of [51Cr]- secreted in feces was determined by fecal drug-induced bleeding method in rat at 100 mg/kg, bid for 4 days
# Rattus norvegicus [10] = assay: In vivo inhibition of contralateral paw swelling after oral treatment for 28 days (1 mg/kg od) was determined by adjuvabt arthritis in rat; format: functional
# Outline: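 Lewis rats (140–170 g, 7 weeks) received 0.5 mg Mycobacterium butyricum in light mineral oil intradermally into the right hind foot pad; controls received incomplete adjuvant. Groups of 10 were dosed orally at 1 mg/kg daily for 28 days, starting on the day of injection. Left hind paw volume was measured plethysmographically at the end and expressed as % inhibition versus controls.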
# [11] = molecular target: T1, Prostaglandin G/H synthase 2 (Homo sapiens); assay: In vitro inhibition of Prostaglandin G/H synthase 2 (COX-2)in human whole blood at 1 uM was determined
# Chain of Prostaglandin G/H synthase 1 (P23219 whole entry): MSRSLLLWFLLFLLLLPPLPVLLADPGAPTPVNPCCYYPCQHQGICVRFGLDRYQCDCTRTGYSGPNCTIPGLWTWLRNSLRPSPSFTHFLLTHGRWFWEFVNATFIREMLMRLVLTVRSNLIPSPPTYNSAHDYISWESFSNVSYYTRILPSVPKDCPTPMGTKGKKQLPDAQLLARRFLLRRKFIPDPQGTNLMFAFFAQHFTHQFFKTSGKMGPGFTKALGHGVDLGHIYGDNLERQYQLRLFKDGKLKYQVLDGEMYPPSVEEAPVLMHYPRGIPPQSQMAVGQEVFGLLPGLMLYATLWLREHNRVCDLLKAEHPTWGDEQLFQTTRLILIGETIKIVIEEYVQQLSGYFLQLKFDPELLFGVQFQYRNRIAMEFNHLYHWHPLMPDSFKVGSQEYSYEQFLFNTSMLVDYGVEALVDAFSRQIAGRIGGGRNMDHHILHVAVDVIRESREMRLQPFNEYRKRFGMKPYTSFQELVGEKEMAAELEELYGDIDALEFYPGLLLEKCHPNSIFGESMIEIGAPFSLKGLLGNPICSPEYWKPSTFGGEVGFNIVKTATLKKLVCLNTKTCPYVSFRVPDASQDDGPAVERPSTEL
Structure (SMILES),inhibition [1] [%],IC50 [2] [µM],inhibition [3] [%],inhibition in vivo at 10 mg/kg (Rattus norvegicus [4]) [%],inhibition in vivo at 1 mg/kg (Rattus norvegicus [5]) [%],inhibition in vivo at 3 mg/kg (Rattus norvegicus [6]) [%],half-life [7] [h],inhibition in vivo at 10 mg/kg (Rattus norvegicus [8]) [%],Cr secretion (Rattus norvegicus [9]) [%],Inhibition (Rattus norvegicus [10]) [%],inhibition [11] [%]
COc1ccc(-c2c(Cl)ncn2-c2ccc(S(C)(=O)=O)cc2)cc1C,100,> 10,100,21.4,75.6,–,–,–,–,–,–
CS(=O)(=O)c1ccc(-n2cnc(Cl)c2-c2ccc3c(c2)OCO3)cc1,60.5,> 10,100,30.6,–,69.9,3.5,–,–,–,–
Cc1ncn(-c2ccc(S(C)(=O)=O)cc2)c1-c1ccc(F)cc1,34.5,> 10,86.5,–,45,–,–,–,–,–,–
CCN(CC)c1ccc(-c2c(Cl)ncn2-c2ccc(S(C)(=O)=O)cc2)cc1,9.7,> 10,100,24.2,64.1,64.1,–,–,–,–,–
CS(=O)(=O)c1ccc(-n2cnc(Cl)c2-c2ccncc2)cc1,54.5,> 10,82.4,31.7,50.2,69.4,–,–,–,–,–
Cc1ccc(-c2c(Cl)ncn2-c2ccc(S(C)(=O)=O)cc2)cc1F,75.1,> 10,100,22.6,18.5,–,–,–,–,–,–
CS(=O)(=O)c1ccc(-n2cnc(Cl)c2-c2ccc(F)cc2)cc1,89,> 10,100,–,98.1,–,21,41.2,–,–,–
CS(=O)(=O)c1ccc(-c2cnc(Br)n2-c2ccc(F)cc2)cc1,56.2,> 10,92.8,40.4,35.5,–,–,–,–,–,–
COc1ccc2c(c1)c(CC(=O)O)c(C)n2C(=O)c1ccc(Cl)cc1 [INDOMETHACIN],–,–,–,66.2,–,–,–,–,7.5,94,–
Cc1ccc(-c2c(Cl)ncn2-c2ccc(S(C)(=O)=O)cc2)cc1,90.5,> 10,100,21.6,65.5,–,1.7,–,–,–,–
CS(=O)(=O)c1ccc(-n2cnc(Cl)c2-c2ccccc2)cc1,82.6,> 10,96,29.2,83.2,–,17,–,–,–,–
CS(=O)(=O)c1ccc(-n2cnc(Br)c2-c2ccc(F)cc2)cc1,85.2,> 10,100,–,91.4,–,–,–,–,–,–
CS(=O)(=O)c1ccc(-c2cnc(C#N)n2-c2ccc(F)cc2)cc1,–,> 10,100,28.5,79,–,–,–,–,–,74
COc1ccc(-c2c(Cl)ncn2-c2ccc(S(N)(=O)=O)cc2)cc1F [CIMICOXIB],100,3.3,100,31,98.2,83.4,2.9,–,0.9,93,–
CCOc1ccc(-c2c(Cl)ncn2-c2ccc(S(N)(=O)=O)cc2)cc1,–,2.2,–,29.2,98.9,82.8,2.2,–,0.5,97,–
Cc1ccc(-c2cc(C(F)(F)F)nn2-c2ccc(S(N)(=O)=O)cc2)cc1 [CELECOXIB],–,–,–,35.7,93.4,86.7,–,–,0.7,89,–
COc1cc(-c2c(Cl)ncn2-c2ccc(S(C)(=O)=O)cc2)ccc1F,97.4,> 10,92.6,25,15.1,20.4,–,–,–,–,–
NS(=O)(=O)c1ccc(-n2cnc(Cl)c2-c2ccc(F)cc2)cc1,–,3.1,61.4,38.6,93.2,–,17,–,–,–,–
COc1ccc(-c2c(Cl)ncn2-c2ccc(S(C)(=O)=O)cc2)cc1Cl,84.1,> 10,100,31.4,71.1,66.6,3.6,–,–,–,–
COc1cc(-c2c(Cl)ncn2-c2ccc(S(N)(=O)=O)cc2)ccc1F,–,> 1,79.3,14.3,58.9,38,3.8,–,–,–,–
COc1ccc(-c2c(Cl)ncn2-c2ccc(S(C)(=O)=O)cc2)cc1F,79,> 10,100,24.2,89.5,80,2.2,–,0.4,86,–
CS(=O)(=O)c1ccc(-c2cnc(Cl)n2-c2ccc(F)cc2)cc1,85.6,> 10,100,20.4,55.2,–,–,–,–,–,–
CS(=O)(=O)c1ccc(-n2cnc(Cl)c2-c2ccc(Cl)cc2)cc1,88.4,> 10,100,9.1,–,–,–,–,–,–,–
CS(=O)(=O)c1ccc(-n2cnc(Cl)c2-c2ccc3c(c2)CCO3)cc1,69.9,0.11,65.5,29,–,–,–,–,–,–,–
Cc1ccc(-c2c(Cl)ncn2-c2ccc(S(N)(=O)=O)cc2)cc1,76.1,2.7,100,32.6,62.3,–,5.2,–,–,–,–
CCOc1ccc(-c2c(Cl)ncn2-c2ccc(S(C)(=O)=O)cc2)cc1Cl,47.7,> 10,100,2,–,–,–,–,–,–,–
CS(=O)(=O)c1ccc(C2=C(c3ccccc3)C(=O)OC2)cc1 [ROFECOXIB],84.1,–,100,33.3,95.3,83.4,–,–,0.6,87,–
NS(=O)(=O)c1ccc(-n2cnc(Cl)c2-c2ccccc2)cc1,–,5.1,59.5,36.3,96.3,–,2.9,–,–,–,–
CN(C)c1ccc(-c2c(Cl)ncn2-c2ccc(S(C)(=O)=O)cc2)cc1Cl,64.6,1.9,98.9,33.3,43,63.8,1.2,–,–,–,–
